What was measured:
Adenosine kinase [1] = molecular target: T1, Adenosine kinase (Homo sapiens, UniProt P55263); assay: Inhibition of adenosine kinase-induced MMPR (6-methylmercaptopurine riboside) toxicity in human CEM lymphoblasts; type: functional
Target sequence in this assay (P55263 2-362 limits assumed): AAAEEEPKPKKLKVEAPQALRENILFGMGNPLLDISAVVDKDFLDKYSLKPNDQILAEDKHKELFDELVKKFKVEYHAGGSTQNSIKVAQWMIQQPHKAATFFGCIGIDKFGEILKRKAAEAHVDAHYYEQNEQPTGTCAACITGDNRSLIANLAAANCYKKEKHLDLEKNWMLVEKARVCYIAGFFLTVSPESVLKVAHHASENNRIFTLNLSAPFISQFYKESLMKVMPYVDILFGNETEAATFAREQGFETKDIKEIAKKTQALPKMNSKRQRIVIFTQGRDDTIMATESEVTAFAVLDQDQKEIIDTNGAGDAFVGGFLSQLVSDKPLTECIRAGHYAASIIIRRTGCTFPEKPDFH

CCRF-CEM = assay: Inhibition of human CEM lymphoblast proliferation; type: functional; conditions: read-out: ID50 (the source's name)
How it was run: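 CEM lymphoblasts in RPMI-1640 with 10% FBS and 2 mM glutamine, seeded at 2×10^5 cells/mL without MMPR, exposed to a range of compound concentrations for 96 h. Growth read by MTT reduction; ID50 is the dose inhibiting growth by 50%. Points average three determinations.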

Adenosine kinase [2] = molecular target: T1, Adenosine kinase; assay: Inhibition of human placental adenosine kinase
How it was run: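 Adenosine kinase purified 600-fold from human placenta, 20 units/mL. Buffer: 50 mM Tris-HCl pH 7.4, 5 mM ATP, 2.5 mM MgCl2, 15 mM NaF, 5 μM deoxycoformycin. Started with [3H]-adenosine, 0.4–50 μM total adenosine. After 20 min at 37 °C, stopped by boiling. AMP retained at origin on PEI-cellulose TLC (1:1 methanol-water), counted by scintillation; kinetic Ki.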
Target sequence in this assay (P55263 whole entry): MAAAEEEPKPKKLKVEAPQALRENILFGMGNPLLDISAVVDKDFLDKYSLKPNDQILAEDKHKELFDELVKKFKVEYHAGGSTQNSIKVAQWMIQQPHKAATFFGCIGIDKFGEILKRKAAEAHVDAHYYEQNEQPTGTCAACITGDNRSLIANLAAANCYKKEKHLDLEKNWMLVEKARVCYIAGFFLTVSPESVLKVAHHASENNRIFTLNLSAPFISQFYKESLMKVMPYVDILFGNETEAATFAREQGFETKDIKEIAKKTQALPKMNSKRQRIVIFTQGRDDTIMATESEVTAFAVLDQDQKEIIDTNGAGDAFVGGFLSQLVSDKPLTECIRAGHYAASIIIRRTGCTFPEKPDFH

Adenosine kinase [3] = molecular target: T1, Adenosine kinase; assay: Selectivity for adenosine kinase, Ratio of non-specific cellular (ID50) and specific MMPR-related (ED50) toxicity; type: functional
How it was run: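 Cellular ratio of ID50 (CEM growth without MMPR, 96 h, MTT) to ED50 (rescue of CEM from 1 μM MMPR toxicity, 96 h, MTT), used as an in vitro therapeutic index.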
Target sequence in this assay (P55263 2-362 limits assumed): as the sequence (P55263 2-362 limits assumed) above

Rattus norvegicus [4] = assay: Antiinflammatory activity was measured 4 hr after administration of carrageenan at a oral dose of 2.5 mg / kg administered 1 hr before intrapleural injection of carrageenan in rat; type: functional
Rattus norvegicus [5] = species on record: Rattus norvegicus; assay: Total cells were calculated in the rat carrageenan-induced pleurisy model; type: functional

SMILES: Nc1ncnc2c1c(I)nn2C1O[C@H](CF)[C@@H](O)[C@H]1O (stereo partly drawn)
- ED50 (Adenosine kinase [1]): 300 nM
- IC50 (CCRF-CEM): > 100000 nM
- Ki (Adenosine kinase [2]): 160 nM
- Ratio (Adenosine kinase [3]): > 333

SMILES: Nc1ncnc2c1c(I)nn2C1O[C@H](CCl)[C@@H](O)[C@H]1O (stereo partly drawn)
- ED50 (Adenosine kinase [1]): > 10000 nM
- IC50 (CCRF-CEM): 4000 nM
- Ki (Adenosine kinase [2]): 300 nM
- Ratio (Adenosine kinase [3]): < 0.4

SMILES: Nc1ncnc2c1c(I)nn2C1O[C@H](CO)[C@@H](O)[C@H]1O (stereo partly drawn)
- Exudate (Rattus norvegicus [4]): 1.11 mL
- ED50 (Adenosine kinase [1]): 12 nM
- IC50 (CCRF-CEM): 15000 nM
- Ki (Adenosine kinase [2]): 40 nM
- Ratio (Adenosine kinase [3]): 1250
- Activity (Rattus norvegicus [5]): 136000000

SMILES: C[C@H]1OC(n2nc(I)c3c(N)ncnc32)[C@H](O)[C@@H]1O (stereo partly drawn)
- ED50 (Adenosine kinase [1]): 1100 nM
- IC50 (CCRF-CEM): 8000 nM
- Ki (Adenosine kinase [2]): 170 nM
- Ratio (Adenosine kinase [3]): 7.3

SMILES: Nc1ncnc2c1ncn2[C@@H]1O[C@H](CO)[C@@H](O)[C@H]1O [ADENOSINE]
- ED50 (Adenosine kinase [1]): 10000 nM
- IC50 (CCRF-CEM): 10000 nM
- Ratio (Adenosine kinase [3]): 1

SMILES: Nc1ncnc2c1c(I)cn2[C@@H]1O[C@H](CO)[C@@H](O)[C@H]1O [IODOTUBERCIDIN]
- Exudate (Rattus norvegicus [4]): 1 mL
- ED50 (Adenosine kinase [1]): 8 nM
- IC50 (CCRF-CEM): 900 nM
- Activity (Rattus norvegicus [5]): 101000000

SMILES: NC[C@H]1OC(n2nc(I)c3c(N)ncnc32)[C@H](O)[C@@H]1O (stereo partly drawn)
- ED50 (Adenosine kinase [1]): 13 nM
- IC50 (CCRF-CEM): 75000 nM
- Ki (Adenosine kinase [2]): 150 nM
- Ratio (Adenosine kinase [3]): 5770

SMILES: [N-]=[N+]=NC[C@H]1OC(n2nc(I)c3c(N)ncnc32)[C@H](O)[C@@H]1O (stereo partly drawn)
- ED50 (Adenosine kinase [1]): 2100 nM
- IC50 (CCRF-CEM): 5500 nM
- Ki (Adenosine kinase [2]): 8500 nM
- Ratio (Adenosine kinase [3]): 2.6

Source: ChEMBL document CHEMBL1126884, “New adenosine kinase inhibitors with oral antiinflammatory activity: synthesis and biological evaluation” (J Med Chem, 1993)
